Test results published in ChEMBL document CHEMBL2331329, “Synthesis and biological evaluation of 2-(alkoxycarbonyl)-3-anilinobenzo[b]thiophenes and thieno[2,3-b]pyridines as new potent anticancer agents” (J Med Chem, 2013).
Activity calls are given as the source filed them. No cut-off for these calls is given here.

Legend:
HeLa [1] = assay: Induction of apoptosis in human HeLa cells assessed as reduction of Xiap expression at 10 nM after 24 hrs by Western Blot analysis; assay type: functional, cell-based
In short: (§1)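 HeLa cells exposed to 10 or 100 nM for 24 or 48 h, washed in ice-cold PBS, lysed on ice 30 min, spun at 15000g at 4 °C. 20 μg protein run on 7.5–15% SDS–PAGE, blotted to PVDF, blocked overnight at 4 °C. Primary antibodies 2 h at room temperature, peroxidase secondary 60 min, ECL detection, β-actin reprobe as loading control.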

[2] = Selectivity ratio of IC50 for human Jurkat cells to IC50 for human PHA-stimulated PBL cells; assay type: ADME, cell-based; settings: Jurkat cells and PHA-stimulated PBL cells, read-out: Ratio IC50
HeLa [3] = assay: Induction of apoptosis in human HeLa cells assessed as ROS production at 10 to 100 nM after 24 to 48 hrs by HE staining-based flow cytometry relative to control; assay type: functional, cell-based
In short: (§2)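 HeLa cells treated 24 or 48 h, then stained with H2-DCFDA or hydroethidine. ROS read by flow cytometry against untreated control. Mean ± SEM of three independent experiments.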

A549 [4] = assay: Cytotoxicity against human A549 cells after 72 hrs by MTT assay; assay type: functional, cell-based; settings: A549, 72 h
HeLa [5] = assay: Cytotoxicity against human HeLa cells after 72 hrs by MTT assay; assay type: functional, cell-based
LoVo = assay: Cytotoxicity against human LoVo cells after 72 hrs by MTT assay; assay type: functional, cell-based
In short: (§3)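 MTT viability test: 8 × 10^3 cells per well settled 18 h at 37 °C, 5% CO2, then given fresh medium with compound (from 10 mM DMSO stocks, final DMSO ≤0.25%) for 72 h. […] CEMVbl-100 is a vinblastine-selected P-gp line; LoVoDoxo is grown in Ham's F12 with 0.1 μg/mL doxorubicin. Resistance index = resistant IC50/parental IC50.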

HT-29 [6] = assay: Cytotoxicity against human HT-29 cells after 72 hrs by MTT assay; assay type: functional, cell-based; settings: HT-29, 72 h
CCRF-CEM = assay: Resistance index, ratio of IC50 for human CEM/VBL100 cells to IC50 for human CEM cells; assay type: functional; in short: as §3
HeLa [7] = assay: Induction of apoptosis in human HeLa cells assessed as Mcl-1 phosphorylation at 10 to 100 nM after 24 hrs by Western Blot analysis; assay type: functional, cell-based; in short: as §1
Bos taurus [8] = organism: Bos taurus; assay: Displacement of [3H]colchicine from bovine brain tubulin at 5 uM after 20 mins by turbidimetric analysis
Jurkat [9] = assay: Cell cycle arrest in human Jurkat cells assessed as accumulation at G2/M phase at >20 nM after 24 hrs by propidium iodide staining-based flow cytometry; assay type: functional
In short: (§4)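 Jurkat, HT-29 and HeLa cells in exponential growth (5 × 10^5 cells) treated 24 h at a range of concentrations. Fixed in ice-cold 70% ethanol, lysed with buffer containing RNase A and 0.1% Triton X-100, stained with propidium iodide. DNA content read by flow cytometry and the percentage of cells per cycle phase derived from DNA histograms.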

Jurkat [10] = assay: Cytotoxicity against human Jurkat cells after 72 hrs by MTT assay; assay type: functional, cell-based
In short: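 Cells plated at 8 × 10^3 per well, 18 h at 37 °C, 5% CO2, then fresh medium with graded compound concentrations (DMSO ≤0.25%) for 72 h. Jurkat, SEM, HL-60 grown in RPMI-1640; A549, HeLa, HT-29, MCF-7 in DMEM; 10% FBS with penicillin/streptomycin. MTT viability read-out; IC50 vs 0.25% DMSO controls; mean ± SE of at least three independent experiments.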

PBL = assay: Cytotoxicity against human PBL cells after 72 hrs by MTT assay; assay type: cell-based
In short: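 Peripheral blood lymphocytes from healthy donors isolated on a Lymphoprep gradient and rested overnight in RPMI-1640 with 10% FBS. Nonadherent cells at 5 × 10^5 cells/mL, with 2.5 μg/mL PHA for proliferating cultures or without it for resting ones. Compound exposure 72 h, viability by MTT. Mean ± SEM of three experiments.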

HT-29 [11] = assay: Ratio of Combretastatin A-4 IC50 to compound IC50 for human HT-29 cells; assay type: functional
HT-29 [12] = assay: Cell cycle arrest in human HT-29 cells assessed as accumulation at G2/M phase after 24 hrs by propidium iodide staining-based flow cytometry; assay type: functional; in short: as §4
Jurkat [13] = assay: Ratio of Combretastatin A-4 IC50 to compound IC50 for human Jurkat cells; assay type: functional
HeLa [14] = assay: Ratio of Combretastatin A-4 IC50 to compound IC50 for human HeLa cells; assay type: functional
[15] = Cytotoxicity against mouse BNL 1ME A.7R.1 cells; assay type: functional, cell-based
HeLa [16] = assay: Induction of apoptosis in human HeLa cells assessed as PARP cleavage at 10 nM after 24 hrs by Western Blot analysis; assay type: functional, cell-based; in short: as §1
Bos taurus [17] = organism: Bos taurus; assay: Displacement of [3H]colchicine from bovine brain tubulin at 1 uM after 20 mins by turbidimetric analysis
A549 [18] = assay: Ratio of Combretastatin A-4 IC50 to compound IC50 for human A549 cells; assay type: functional
HeLa [19] = assay: Induction of apoptosis in human HeLa cells assessed as early apoptotic cells at 10 to 100 nM by annexin V-FITC and propidium iodide staining-based flow cytometry; assay type: functional, cell-based; settings: TDE = time-dependent effect
In short: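 HeLa cells treated 24 or 48 h, then co-labelled with annexin-V–FITC and propidium iodide. Flow cytometry with 488 nm excitation and emission at 525 nm (FITC) and 585 nm (PI); early apoptotic cells counted as annexin-V+/PI−. Mean ± SEM of three independent experiments.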

Jurkat [20] = assay: Cell cycle arrest in human Jurkat cells assessed as accumulation at G2/M phase after 24 hrs by propidium iodide staining-based flow cytometry; assay type: functional; in short: as §4
[21] = Cytotoxicity against human CEM/VBL100 cells after 72 hrs by MTT assay; assay type: functional, cell-based; settings: CEM/VBL100, 72 h; in short: as §3
HeLa [22] = assay: Induction of apoptosis in human HeLa cells assessed as ROS production at 10 to 100 nM after 24 to 48 hrs by H2-DCFDA staining-based flow cytometry relative to control; assay type: functional, cell-based; in short: as §2
HeLa [23] = assay: Cell cycle arrest in human HeLa cells assessed as accumulation at G2/M phase at 20 nM after 24 hrs by propidium iodide staining-based flow cytometry; assay type: functional; in short: as §4
[24] = Antitumor activity against mouse BNL 1ME A.7R.1 cells xenografted in Balb/c mouse assessed as reduction in tumor growth at 5 mg/kg, ip QD for 7 days; assay type: functional; set-up: scale not given: the % may be the effect or the level left; settings: route intraperitoneal
In short: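 Male Balb/c mice, 8 weeks old, given 10^7 syngeneic BNL 1ME A.7R.1 hepatoma cells subcutaneously in the dorsal region in 200 μL PBS. Randomised to groups of five. Dosed intraperitoneally once daily for 7 days at 5 mg/kg in 0.9% NaCl with 5% PEG 400 and 0.5% Tween 80, against vehicle and CA-4P. Tumours measured daily by caliper, V = AB2/2; body weight recorded. Mean ± SEM.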

HeLa [25] = assay: Cell cycle arrest in human HeLa cells assessed as increase in activated cdc25 level at 10 to 100 nM after 24 to 48 hrs by Western Blot analysis; assay type: functional, cell-based; in short: as §1
HT-29 [26] = assay: Cell cycle arrest in human HT-29 cells assessed as accumulation at G2/M phase at 20 nM after 24 hrs by propidium iodide staining-based flow cytometry; assay type: functional; in short: as §4

COC(=O)c1sc2cc(OC)ccc2c1Nc1cc(OC)c(OC)c(OC)c1
Activity (HeLa [1]): Active | selectivity ratio [2]: 2000 | Activity (HeLa [3]): Active | IC50 (A549 [4]): 8.5 nM | IC50 (HeLa [5]): 0.28 nM | IC50 (LoVo): 0.3 nM | IC50 (HT-29 [6]): 0.9 nM | Ratio IC50 (CCRF-CEM): 0.4 | Activity (HeLa [7]): Active | inhibition (Bos taurus [8]): 98% | Activity (Jurkat [9]): >80% | IC50 (Jurkat [10]): 1.7 nM | IC50 (PBL): > 10000 nM | Ratio IC50 (HT-29 [11]): 2 | Activity (HT-29 [12]): Dose-dependent effect | Ratio IC50 (Jurkat [13]): 2 | Ratio IC50 (HeLa [14]): 2 | IC50 [15]: 2.1 nM | Activity (HeLa [16]): Active | inhibition (Bos taurus [17]): 85% | Ratio IC50 (A549 [18]): 2 | Activity (HeLa [19]): tde | Activity (Jurkat [20]): Dose-dependent effect | IC50 [21]: 1.3 nM | Activity (HeLa [22]): Active | Activity (HeLa [23]): Active | Activity [24]: 68.5% | Activity (HeLa [25]): Active | Activity (HT-29 [26]): Active
